Results published in PMC11303814 (Nature Communications, 2024).

Assays:
[1] = biological target: T1, full-length wild-type rP2X7 (Rattus norvegicus, UniProt Q64663); test: TEVC dose response; type: cell-based; conditions: WT rP2X7, TEVC
T1 sequence (Q64663 1-595): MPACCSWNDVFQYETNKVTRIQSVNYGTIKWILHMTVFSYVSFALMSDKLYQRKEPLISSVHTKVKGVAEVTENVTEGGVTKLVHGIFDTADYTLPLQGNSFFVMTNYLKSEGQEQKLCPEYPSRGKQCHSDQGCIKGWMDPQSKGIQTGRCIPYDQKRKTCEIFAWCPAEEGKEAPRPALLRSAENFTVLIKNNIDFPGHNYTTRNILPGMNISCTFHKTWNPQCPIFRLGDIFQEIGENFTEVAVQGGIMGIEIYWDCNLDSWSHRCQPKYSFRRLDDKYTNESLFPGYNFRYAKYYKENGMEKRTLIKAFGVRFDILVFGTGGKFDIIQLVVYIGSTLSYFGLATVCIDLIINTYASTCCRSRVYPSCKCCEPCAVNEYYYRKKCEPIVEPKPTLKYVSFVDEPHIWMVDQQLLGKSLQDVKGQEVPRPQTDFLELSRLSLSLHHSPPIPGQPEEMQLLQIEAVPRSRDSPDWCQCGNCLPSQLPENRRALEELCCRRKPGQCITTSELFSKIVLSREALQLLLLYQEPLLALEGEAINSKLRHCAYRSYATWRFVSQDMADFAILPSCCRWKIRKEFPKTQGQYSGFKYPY
How it was run: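 TEVC was run on Xenopus oocytes ~20 h after injection of wild-type or mutant rP2X7 mRNA, in pH 7.4 HEPES buffer with 0.1 mM flufenamic acid. Receptors were facilitated at 100 µM before recording. Dilution series: ATP 1.5 mM–2 µM (7 points), BzATP 300–0.14 µM (8 points). Responses were normalized to the largest concentration, fitted by nonlinear regression for EC50, and averaged across triplicates (mean ± SD).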

human P2X3 = conditions: cited from earlier work
zebra fish P2X4 = conditions: cited from earlier work

higher apparent affinity than ATP (EC50 ratio) [1]	Compound	Kd (human P2X3)	Kd (zebra fish P2X4)
~ 28 fold	BzATP		
	Nc1ncnc2c1ncn2[C@@H]1O[C@H](COP(=O)(O)OP(=O)(O)OP(=O)(O)O)[C@@H](O)[C@H]1O [ATP]	2.8 ± 0.1 nM	11.6 ± 1.7 nM
